This is an account of results in publication PMC3754432 (Journal of the American Chemical Society, 2013).

In series [1] the target is T1, Cytochrome P450 2B6 (Homo sapiens, UniProt P20813, K262R/Y226H).
T1 sequence (P20813 with tags, fused parts or gaps Y226H/K262R limits assumed): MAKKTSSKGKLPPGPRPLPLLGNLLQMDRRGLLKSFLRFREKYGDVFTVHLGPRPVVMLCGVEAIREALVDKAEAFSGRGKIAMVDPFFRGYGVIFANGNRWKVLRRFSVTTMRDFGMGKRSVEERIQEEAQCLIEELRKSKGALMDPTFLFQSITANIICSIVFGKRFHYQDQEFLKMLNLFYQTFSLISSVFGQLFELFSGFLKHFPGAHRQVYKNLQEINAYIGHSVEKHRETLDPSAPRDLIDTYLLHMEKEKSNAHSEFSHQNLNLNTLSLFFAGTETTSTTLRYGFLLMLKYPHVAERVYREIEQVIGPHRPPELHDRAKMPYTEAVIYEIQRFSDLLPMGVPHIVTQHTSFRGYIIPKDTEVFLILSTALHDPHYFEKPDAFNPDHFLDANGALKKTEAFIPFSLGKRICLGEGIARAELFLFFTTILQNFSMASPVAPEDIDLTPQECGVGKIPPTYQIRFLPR
Kind of series: Isothermal titration calorimetry. It is filed as binding. The settings on record: 25 °C. For orientation: In ITC the heat of successive injections is recorded.

In series [2] the target is T1, Cytochrome P450 2B6. Nature of the series: Spectral binding titration. The settings on record: for Kd: mean (SD). A digest of the protocol:
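Human 2B6 (Y226H/K262R), co-expressed with GroEL/ES in E. coli JM109 and purified by Ni-NTA then CM-Sepharose; P450 quantified by reduced CO difference spectra. Titrated at 25 °C with stirring in 50 mM K-phosphate pH 7.4, 500 mM NaCl, 1 mM EDTA, 1 mM TCEP. Ligand was added from acetone (<1% final) and 350–700 nm spectra were recorded. High-spin fraction was derived by PCA against spin-state standards. KS came from a tight-binding fit, or a Hill fit for one ligand.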

Series [3] deals with 2B6. Conditions: cited from earlier work.
Series [4] deals with T2, Cytochrome P450 2A6 (Homo sapiens, UniProt P11509).
T2 sequence (P11509 with tags, fused parts or gaps limits assumed): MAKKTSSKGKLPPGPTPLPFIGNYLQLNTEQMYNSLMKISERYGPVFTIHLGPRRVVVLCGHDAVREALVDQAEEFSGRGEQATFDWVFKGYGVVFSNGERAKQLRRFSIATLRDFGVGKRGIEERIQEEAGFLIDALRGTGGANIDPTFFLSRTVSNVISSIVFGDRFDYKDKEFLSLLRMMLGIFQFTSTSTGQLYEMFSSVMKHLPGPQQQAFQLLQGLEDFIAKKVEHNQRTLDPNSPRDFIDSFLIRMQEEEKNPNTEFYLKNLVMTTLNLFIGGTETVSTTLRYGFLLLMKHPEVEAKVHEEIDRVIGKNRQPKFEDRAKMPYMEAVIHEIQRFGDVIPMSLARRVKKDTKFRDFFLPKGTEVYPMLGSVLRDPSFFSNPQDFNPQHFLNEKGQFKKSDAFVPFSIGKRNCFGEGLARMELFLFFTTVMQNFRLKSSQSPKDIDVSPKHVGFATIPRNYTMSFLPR
Nature of the series: Isothermal titration calorimetry. The format is binding. The settings on record: 25 °C.

In series [5] the target is T2, Cytochrome P450 2A6. Kind of series: Spectral binding titration. Conditions: read-out: Ks (spectral dissociation constant), 25 °C, mean (SD).
Series [6] relates to 2B6. Nature of the series: Maximal binding affinity for 2B6 predicted from logP. Also on record: species or system human. Conditions: 298 K, based solely on enthalpy of desolvation, −1.364×logP.

“And” between values parts separate entries of the source, which are not always exact repeats. Identical values can stand only once.

Consider `CC1=CCC2C(C1)C2(C)C` (single isomer, unassigned; (+)) [(+)-3-carene], for which the “KD (KA^−1 from ITC)” value at Cytochrome P450 2B6 [1] (mean (SD)) is recorded as 1.82 (0.61) 10^−6 M. Besides, at Cytochrome P450 2B6 [1] (ITC, mean (SD)), the ΔG is recorded as −7.5 (1.4) kcal/mol and the ΔS is on record as 3.2 (2.3) cal/mol/K. The ΔH on Cytochrome P450 2B6 [1] (ITC, mean (SD) of at least three experiments) is −6.3 (2.2) kcal/mol. Also, the “spectral shift upon binding” value at Cytochrome P450 2B6 [2] (2B6, increase at 390 nm, decrease at 417 nm) is “Type I spectral shift”. For the same molecule, at Cytochrome P450 2B6 [2] (read-out: Ks measured using the Hill equation giving the S50, spectral titration, 2B6, Hill equation, n=2), the Kd worked out at 1600 nM. Moreover, the “ΔFh (maximal increase in fraction of high-spin P450)” value at Cytochrome P450 2B6 [2] (spectral titration, 25 °C, 2B6) is 42.5 ± 3.4% and 42.5 (3.4) %.
Take `COC(=O)[C@H](c1ccccc1Cl)N1CCc2sccc2C1` [clopidogrel]: the “change in the fraction of high-spin P450” value in the series on 2B6 [3] was 2 – 4%.
Turning to `Clc1ccccc1CN1CCc2sccc2C1` [ticlopidine], the “change in the fraction of high-spin P450” value with 2B6 [3] is given as 2 – 4%.
In the case of (+)-α-Pinene, the figures for the “KD (KA^−1 from ITC)” value on Cytochrome P450 2B6 [1] (mean (SD)) and on Cytochrome P450 2A6 [4] (mean (SD)) were 0.22 (0.17) 10^−6 M and 0.17 (0.05) 10^−6 M, respectively. In addition, the Kd on Cytochrome P450 2B6 [1] (ITC) was around 220 nM; on Cytochrome P450 2A6 [4] (ITC) it was around 170 nM; on Cytochrome P450 2B6 [2] (read-out: Ks (spectral dissociation constant), spectral titration, 25 °C, 2B6), 380 nM; at Cytochrome P450 2A6 [5], 34200 nM. Further, the “maximal binding affinity predicted from logP” value in the series with 2B6 [6] is listed as ~ −6 kcal/mol.
